# According to ChEMBL document CHEMBL1124844, “Synthesis and biological activities of novel 5-(2-acylethynyl)uracils” (J Med Chem, 1990):
# What was measured:
# [1] = Effect on the survival of mice bearing ascites tumor in extremes treated at the dose of 140 mg/kg; format: functional, Mus musculus
# How it was run: (§1)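 EAC-bearing Swiss mice given ip compound in saline/10% propylene glycol, single dose or daily for 7 days, starting 24 h after ip inoculation of 1 × 10⁶ cells. Five mice per dose; vehicle controls. Value is the range (shortest to longest) of survival days in the treated group.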
# [2] = Effect on the survival of mice bearing ascites tumor in extremes treated at the dose of 210 mg/kg; format: functional, Mus musculus; how it was run: as §1
# [3] = Effect on the survival of mice bearing ascites tumor in percent controls at the dose of 140 mg/kg; format: functional, Mus musculus
# How it was run: (§2)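 Swiss mice inoculated ip with 1 × 10⁶ EAC cells, then treated ip with compound in saline/10% propylene glycol, single dose or 7 daily doses, starting 24 h later. Five mice per dose; vehicle controls. Treated median survival time expressed as percent of control; >125 counted active.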
# [4] = Percent inhibition of ascitic fluid at the dose of 20 mg/kg; format: functional; conditions: Mus musculus
# How it was run: (§3)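 EAC cells drawn from Swiss mouse bearing a 10–20 day tumor, diluted and counted; Swiss mice (18–20 g) inoculated ip with 1 × 10⁶ cells in 0.2 mL on day 0. Dosing ip once daily on days 1–7, in normal saline with 10% propylene glycol; controls given vehicle. Five animals per dose group. Tumor cell counts and ascitic fluid weight compared, treated (T) vs control (C).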
# [5] = Drug evaluation at the dose of 20 mg/kg by counting the average ascites cells number; 35/150; format: functional, Mus musculus; how it was run: as §3
# [6] = Effect on the survival of mice bearing ascites tumor in percent controls at the dose of 210 mg/kg; format: functional, Mus musculus; how it was run: as §2
# [7] = Effect on the survival of mice bearing ascites tumor at the dose of 30 mg/kg; format: functional, Mus musculus
# How it was run: (§4)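 Swiss mice (18–20 g) inoculated ip on day 0 with 1 × 10⁶ EAC cells drawn from a 10–20 day donor tumor. Compounds homogenized in normal saline with 10% propylene glycol and given ip starting 24 h later, as single dose or daily for 7 days. Five mice per dose; vehicle-only controls. Survival read as median survival time (days).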
# [8] = Effect on the survival of mice bearing ascites tumor in percent controls at the dose of 30 mg/kg; format: functional, Mus musculus; how it was run: as §2
# [9] = Effect on the survival of mice bearing ascites tumor at the dose of 210 mg/kg; format: functional, Mus musculus; how it was run: as §4
# L1210 [10] = experiment: (§5) Effect on L1210/0 cells in culture; format: functional, cell-based; conditions: Mus musculus
# How it was run: (§6)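 Murine L1210/0 leukemia and human CCRF-CEM lymphoblastoid cells incubated at 37 °C for 48 h over a range of compound concentrations. Growth inhibition read as IC50 (μM).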
# [11] = Drug evaluation at the dose of 20 mg/kg by calculating fluid weight; 0.8/2; format: functional, Mus musculus; how it was run: as §3
# [12] = Effect on the survival of mice bearing ascites tumor at the dose of 140 mg/kg; format: functional, Mus musculus; how it was run: as §4
# [13] = Effect on the survival of mice bearing ascites tumor at the dose of 20 mg/kg; format: functional, Mus musculus; how it was run: as §4
# CCRF-CEM [14] = experiment: (§7) Effect on CCRF-CEM cells in culture; format: functional, cell-based; conditions: Homo sapiens; how it was run: as §6
# [15] = Effect on the survival of mice bearing ascites tumor in extremes treated at the dose of 20 mg/kg; format: functional, Mus musculus; how it was run: as §1
# [16] = Effect on the survival of mice bearing ascites tumor in extremes treated at the dose of 30 mg/kg; format: functional, Mus musculus; how it was run: as §1
# [17] = Percent inhibition of ascites cell at the dose of 20 mg/kg; format: functional; conditions: Mus musculus; how it was run: as §3
# [18] = Effect on the survival of mice bearing ascites tumor in percent controls at the dose of 20 mg/kg; format: functional, Mus musculus; how it was run: as §2
# CCRF-CEM [19] = experiment: Effect on CCRF-CEM cells (human lymphoblastoid cells) in culture; format: functional, cell-based; how it was run: as §6
# [20] = Drug evaluation at the dose of 20 mg/kg by counting the average ascites cells number; 100/123; format: functional, Mus musculus; how it was run: as §3
# [21] = Drug evaluation at the dose of 20 mg/kg by calculating fluid weight; 2/2.5; format: functional, Mus musculus; how it was run: as §3
# [22] = Effect on the survival of mice bearing ascites tumor at the dose of 70 mg/kg; format: functional, Mus musculus; how it was run: as §4
# [23] = Effect on the survival of mice bearing ascites tumor in percent controls at the dose of 70 mg/kg; format: functional, Mus musculus; how it was run: as §2
# [24] = Effect on the survival of mice bearing ascites tumor in extremes treated at the dose of 70 mg/kg; format: functional, Mus musculus; how it was run: as §1
# [25] = Effect on the survival of mice bearing ascites tumor in extremes treated at the dose of 10 mg/kg; format: functional, Mus musculus; how it was run: as §1
# [26] = Effect on the survival of mice bearing ascites tumor at the dose of 10 mg/kg; format: functional, Mus musculus; how it was run: as §4
# L1210 [27] = experiment: Effect on L1210/0 cells (mouse leukemia cells) in culture
# [28] = Effect on the survival of mice bearing ascites tumor in percent controls at the dose of 10 mg/kg; format: functional, Mus musculus; how it was run: as §2
# [29] = Drug evaluation at the dose of 20 mg/kg by counting the average ascites cells number; 59/165; format: functional, Mus musculus; how it was run: as §3
# CCRF-CEM [30] = experiment: as §7; format: functional, cell-based; conditions: Homo sapiens; remark: listed apart in the source
# How it was run: (§8)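 CCRF-CEM human lymphoblastoid or L1210/0 mouse leukemia cells incubated with a range of compound concentrations at 37 °C for 48 h; IC50 (μM) taken from cell growth.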
# L1210 [31] = experiment: as §5; format: functional, cell-based; conditions: Mus musculus; how it was run: as §8; remark: listed apart in the source
SMILES,Extremes treated [1],Extremes treated [2],Controls [3] [%],inhibition in vivo at 20 mg/kg [4] [%],Controls [6] [%],Survival treated [7],Controls [8] [%],Survival treated [9],IC50 (L1210 [10]) [nM],Survival treated [12],Survival treated [13],Extremes treated [15],Extremes treated [16],inhibition in vivo at 20 mg/kg [17] [%],Controls [18] [%],IC50 (CCRF-CEM [19]) [nM],other results
O=C(C#Cc1cnc(O)nc1O)c1ccccc1,39,22,281,60,165,17.5,134,21.5,650,36.5,22,23,18,76,169,,T/C [5]: 0.233; T/C [11]: 0.4; IC50 (CCRF-CEM [14]): 2000 nM
COc1ccc(C(=O)C#Cc2cnc(O)nc2O)cc1,15,16,127,20,127,12,109,14,2000,14,18,19,13,19.1,164,2300,T/C [20]: 0.813; T/C [21]: 0.8
Cc1ccc(C(=O)C#Cc2cnc(O)nc2O)cc1,35,,300,,,,,,,34.5,20.5,23,,,178,2250,Survival treated [22]: 30; Controls [23]: 260%; Extremes treated [24]: 31; Extremes treated [25]: 14; Survival treated [26]: 13; IC50 (L1210 [27]): 1900 nM; Controls [28]: 113%
O=C(C#Cc1cnc(O)nc1O)c1ccccc1Cl,18,27,127,37.5,204,18.5,142,26.5,2000,16.5,16.5,17,20,64.2,127,2200,T/C [29]: 0.358
O=c1[nH]cc(F)c(=O)[nH]1 [FLUOROURACIL],14,,92,,,,,,,11,41,45,,,342,,IC50 (CCRF-CEM [30]): 2000 nM; IC50 (L1210 [31]): 300 nM
